Calls of active or inactive are those of the source. No cut-off for these calls is given here.
Experiments:
MCF7 = assay: Cytotoxicity against human MCF7 cells at 30 uM by MTS assay; format: functional, cell-based
HeLa = assay: Cytotoxicity against human HeLa cells at 30 uM by MTS assay; format: functional, cell-based
A549 [1] = assay: Cytotoxicity against human A549 cells at 30 uM by MTS assay relative to control; format: functional
Procedure, shortened: (§1)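 MTS read-out (CellTiter 96 AQueous One) of proliferation in A549 or HCT-116 cells grown in DMEM with 10% FBS at 37 °C, 5% CO2. Taxol-resistant A549 cells were exposed for 72 h. Compounds were screened at 30 μM versus vehicle, with ≥50% inhibition counted active. Actives were then tested over a concentration range for IC50. Triplicate wells, three independent experiments, mean ± SD.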

HCT-116 [2] = assay: Cytotoxicity against human HCT116 cells at 30 uM by MTS assay relative to control; format: functional; procedure, shortened: as §1
HT-29 = assay: Cytotoxicity against human HT-29 cells at 30 uM by MTS assay; format: functional, cell-based
MDA-MB-231 = assay: Cytotoxicity against human MDA-MB-231 cells at 30 uM by MTS assay; format: functional, cell-based
HCT-116 [3] = assay: Cytotoxicity against human HCT116 cells by MTS assay; format: functional, cell-based; procedure, shortened: as §1
A549 [4] = assay: Cytotoxicity against human A549 cells by MTS assay; format: functional, cell-based; procedure, shortened: as §1
A549 [5] = assay: Binding affinity to tubulin alpha in human A549 cells immunoblot based based pull down assay; format: cell-based
Procedure, shortened: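 A549 lysate in NETN buffer incubated with biotin, biotinylated probe or control probe at 4 °C, then streptavidin Dynabeads 1 h at 4 °C. Beads washed six times, bound proteins run on SDS-PAGE and immunoblotted for α-tubulin.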

Sus scrofa = species on record: Sus scrofa; assay: Binding affinity to porcine tubulin after overnight incubation by streptavidin pull down assay
Procedure, shortened: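 Purified porcine neuronal tubulin incubated with biotin, biotinylated probe or control probe in NETN buffer at 4 °C. Streptavidin Dynabeads 1 h at 4 °C, six washes, then SDS-PAGE and α-tubulin immunoblot.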

Compound | Activity (MCF7) | Activity (HeLa) | Activity (A549 [1]) | Activity (HCT-116 [2]) | Activity (HT-29) | Activity (MDA-MB-231) | IC50 (HCT-116 [3]) [µM] | IC50 (A549 [4]) [µM] | Activity (A549 [5]) | Activity (Sus scrofa)
COc1cccc(CSC(=S)NCc2nc3sc(C)cc3c(=O)[nH]2)c1 | inactive | inactive | inactive | inactive | inactive | inactive |  |  |  | 
Cc1cc2c(=O)[nH]c(CNC(=S)SCc3ccc(C#N)cc3)nc2s1 | inactive | inactive | inactive | inactive | inactive | inactive |  |  |  | 
Cc1ccc(CNC(=S)SCc2nc3sc(C)cc3c(=O)[nH]2)cc1 | inactive | inactive | >=50% | >=50% | inactive | inactive | 28 | 26.5 |  | 
Cc1cc2c(=O)[nH]c(CNC(=S)SCc3ccccc3)nc2s1 | inactive | inactive | inactive | inactive | inactive | inactive |  |  |  | 
Cc1cc2c(=O)[nH]c(CN(CCCNC(=O)CCCC[C@@H]3SC[C@@H]4NC(=O)N[C@@H]43)Cc3ccc(C#N)cc3)nc2s1 |  |  |  |  |  |  |  |  | inactive | inactive
Cc1cc2c(=O)[nH]c(CSC(=S)NCc3ccc(F)cc3)nc2s1 | inactive | inactive | >=50% | >=50% | inactive | inactive | 28.7 | 18.9 |  | 
COc1cc(CNC(=S)SCc2nc3sc(C)cc3c(=O)[nH]2)cc(OC)c1OC | inactive | inactive | >=50% | >=50% | inactive | inactive | 14.9 | 7.89 |  | 
Cc1cc2c(=O)[nH]c(CSC(=S)NCc3ccc(Br)cc3)nc2s1 | inactive | inactive | >=50% | >=50% | inactive | inactive | 28.7 | 21.9 |  | 
Cc1cc2c(=O)[nH]c(CSC(=S)NCc3ccc4c(c3)OCO4)nc2s1 | inactive | inactive | >=50% | >=50% | inactive | inactive | 24.6 | 14 |  | 
Cc1cc2c(=O)[nH]c(CSC(=S)NCc3ccco3)nc2s1 | inactive | inactive | >=50% | >=50% | inactive | inactive | 29.8 | > 30 |  | 
Cc1cc2c(=O)[nH]c(CSC(=S)NCc3ccc(Cl)cc3Cl)nc2s1 | inactive | inactive | >=50% | >=50% | inactive | inactive | > 30 | 29.5 |  | 
COc1ccc(CNC(=S)SCc2nc3sc(C)cc3c(=O)[nH]2)cc1 | inactive | inactive | >=50% | >=50% | inactive | inactive | 24.5 | 29.1 |  | 
Cc1cc2c(=O)[nH]c(CNC(=S)SCc3ccc(F)cc3F)nc2s1 | inactive | inactive | inactive | inactive | inactive | inactive |  |  |  | 
Cc1ccc(CSC(=S)NCc2nc3sc(C)cc3c(=O)[nH]2)cc1 | inactive | inactive | inactive | inactive | inactive | inactive |  |  |  | 
COc1ccc(CSC(=S)NCc2nc3sc(C)cc3c(=O)[nH]2)cc1 | inactive | inactive | inactive | inactive | inactive | inactive |  |  |  | 
COc1ccc(CNC(=S)SCc2nc3sc(C)cc3c(=O)[nH]2)c(OC)c1 | inactive | inactive | >=50% | >=50% | inactive | inactive | > 30 | > 30 |  | 

Compound | Activity (MCF7) | Activity (HeLa) | Activity (A549 [1]) | Activity (HCT-116 [2]) | Activity (HT-29) | Activity (MDA-MB-231) | IC50 (HCT-116 [3]) [µM] | IC50 (A549 [4]) [µM] | Activity (A549 [5]) | Activity (Sus scrofa)
Cc1cc2c(=O)[nH]c(CSC(=S)NCc3cccs3)nc2s1 | inactive | inactive | >=50% | >=50% | inactive | inactive | 27.8 | 23 |  | 
Cc1cc2c(=O)[nH]c(CSC(=S)NCc3ccc(F)cc3F)nc2s1 | inactive | inactive | >=50% | >=50% | inactive | inactive | > 30 | 16.2 |  | 
Cc1cc2c(=O)[nH]c(CSC(=S)NCc3ccncc3)nc2s1 | inactive | inactive | >=50% | >=50% | inactive | inactive | 14.1 | 7.43 |  | 
O=C(O)CCCC[C@@H]1SC[C@@H]2NC(=O)N[C@@H]21 |  |  |  |  |  |  |  |  | inactive | inactive
Cc1cc2c(=O)[nH]c(CSC(=S)NCc3ccccc3F)nc2s1 | inactive | inactive | >=50% | >=50% | inactive | inactive | 29.7 | > 30 |  | 
COc1ccccc1CNC(=S)SCc1nc2sc(C)cc2c(=O)[nH]1 | inactive | inactive | >=50% | >=50% | inactive | inactive | 18.1 | 7.01 |  | 
COc1ccccc1CSC(=S)NCc1nc2sc(C)cc2c(=O)[nH]1 | inactive | inactive | inactive | inactive | inactive | inactive |  |  |  | 
Cc1cc2c(=O)[nH]c(CNC(=S)SCc3ccc(F)cc3)nc2s1 | inactive | inactive | inactive | inactive | inactive | inactive |  |  |  | 
Cc1cc2c(=O)[nH]c(CSC(=S)NCc3ccc(Cl)cc3)nc2s1 | inactive | inactive | >=50% | >=50% | inactive | inactive | 25.1 | 11.3 |  | 
Cc1cc2c(=O)[nH]c(CNC(=S)SCc3ccc(Cl)cc3)nc2s1 | inactive | inactive | inactive | inactive | inactive | inactive |  |  |  | 
Cc1cc2c(=O)[nH]c(CNC(=S)SCc3ccc(Br)cc3)nc2s1 | inactive | inactive | inactive | inactive | inactive | inactive |  |  |  | 
Cc1cc2c(=O)[nH]c(CNC(=S)SCc3ccc([N+](=O)[O-])cc3)nc2s1 | inactive | inactive | inactive | inactive | inactive | inactive |  |  |  | 
Cc1cc2c(=O)[nH]c(CSC(=S)NCc3ccccc3)nc2s1 | inactive | inactive | >=50% | >=50% | inactive | inactive | > 30 | 29.5 |  | 
Cc1cc2c(=O)[nH]c(CSC(=S)NCc3cccnc3)nc2s1 | inactive | inactive | >=50% | >=50% | inactive | inactive | 9.3 | 5.79 |  | 
CCOC(=O)c1ccc(CSC(=S)NCc2nc3sc(C)cc3c(=O)[nH]2)cc1 | inactive | inactive | inactive | inactive | inactive | inactive |  |  |  | 
Cc1cc2c(=O)[nH]c(CSC(=S)NCc3ccc([N+](=O)[O-])cc3)nc2s1 | inactive | inactive | >=50% | >=50% | inactive | inactive | 20.2 | 12.3 |  | 

Source: ChEMBL document CHEMBL4152279, “Synthesis, cytotoxic evaluation and target identification of thieno[2,3-d]pyrimidine derivatives with a dithiocarbamate side chain at C2 position” (Eur J Med Chem, 2018)
